Measurements taken from ChEMBL document CHEMBL6182897, “Salamandamide Lipodipeptides Are Biosynthetic Intermediate Shunt Products of the Nonamodular Nonribosomal Peptide Assembly Lines of the Viscosin Family” (J Nat Prod, 2025).
Active and inactive are the calls of the source. No cut-off for these calls is given here.

Tests used:
Pseudomonas aeruginosa = experiment: Antibacterial activity against Pseudomonas aeruginosa ATCC27853 assessed as bacterial growth inhibition incubated for overnight by CLSI-protocol based broth micro-dilution assay; assay type: functional, organism-based
Outline: (§1)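 Broth microdilution MIC in cation-adjusted Mueller-Hinton medium, following CLSI. Compound in 2-fold serial dilution; bacteria at a final 5 × 10^5 CFU/mL. Incubated overnight at 37 °C. MIC taken as the lowest concentration preventing visible growth.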

Caco-2 [1] = experiment: Cytotoxicity against human Caco-2 cells assessed as cell count up to 10 uM by Hoechst dye based analysis; assay type: toxicity; settings: caco-2, 10 µM
Acinetobacter baumannii = experiment: Antibacterial activity against Acinetobacter baumannii 09987 assessed as bacterial growth inhibition incubated for overnight by CLSI-protocol based broth micro-dilution assay; assay type: functional, organism-based; outline: as §1
[2] = system: Severe acute respiratory syndrome coronavirus 2; experiment: Inhibition of SARS CoV-2 MPro using Boc-Abu-Tle-Leu-Gln-AMC as substrate incubated for 10 mins
Outline: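 Purified SARS-CoV-2 main protease (cysteine protease) was assayed with a fluorogenic peptide substrate. AMC release was followed continuously over 10 min.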

Neisseria gonorrhoeae [3] = experiment: Antibacterial activity against Neisseria gonorrhoeae ATCC19424 assessed as bacterial growth inhibition incubated for overnight by CLSI-protocol based broth micro-dilution assay; assay type: functional, organism-based
Outline: (§2)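 Neisseria MIC by CLSI broth microdilution in cation-adjusted Mueller-Hinton medium supplemented with 2.5% fetal bovine serum. Compound in 2-fold serial dilution; final inoculum 5 × 10^5 CFU/mL. Incubated overnight at 37 °C. MIC is the lowest concentration with no visible growth.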

Caco-2 [4] = experiment: Cytotoxicity against human Caco-2 cells assessed as cell count up to 10 uM measured after 48 hrs by Hoechst dye based analysis; assay type: toxicity; settings: caco-2, 48 h
Enterococcus faecium [5] = experiment: Antibacterial activity against Enterococcus faecium BM4147-1 assessed as bacterial growth inhibition incubated for overnight by CLSI-protocol based broth micro-dilution assay; assay type: functional, organism-based; outline: as §1
Bacillus subtilis = experiment: Antibacterial activity against Bacillus subtilis 168 assessed as bacterial growth inhibition incubated for overnight by CLSI-protocol based broth micro-dilution assay; assay type: functional, organism-based; outline: as §1
Escherichia coli [6] = experiment: Antibacterial activity against Escherichia coli ATCC25922 assessed as bacterial growth inhibition incubated for overnight by CLSI-protocol based broth micro-dilution assay; assay type: functional, organism-based; outline: as §1
Homo sapiens = species on record: Homo sapiens; experiment: Inhibition of human leukocyte elastase using MeoSuc-Ala-Ala-Pro-Val-AMC as substrate incubated for 10 mins
Neisseria gonorrhoeae [7] = experiment: Antibacterial activity against Neisseria gonorrhoeae S1441 assessed as bacterial growth inhibition incubated for overnight by CLSI-protocol based broth micro-dilution assay; assay type: functional, organism-based; outline: as §2
Enterococcus faecalis = experiment: Antibacterial activity against Enterococcus faecalis ATCC29212 assessed as bacterial growth inhibition incubated for overnight by CLSI-protocol based broth micro-dilution assay; assay type: functional, organism-based; outline: as §1
Candida tropicalis = experiment: Antifungal activity against Candida tropicalis Tu05 assessed as inhibition of fungal growth incubated for 48 hrs by TECAN M200 microtiter plate reader analysis; assay type: functional, organism-based
Outline: (§3)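 EUCAST broth microdilution with direct colony suspension inoculum of 0.5–2.5 × 10^5 CFU/mL, using clinical Candida isolates. Medium was MOPS-buffered RPMI 1640 with glucose to a final 2%, pH 7.0. Plates incubated 48 h at 37 °C, then read at 530 nm to give MIC.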

Candida albicans [8] = experiment: Antifungal activity against Candida albicans Tu02 assessed as inhibition of fungal growth incubated for 48 hrs by TECAN M200 microtiter plate reader analysis; assay type: functional, organism-based; outline: as §3
[9] = target: Procathepsin L (Homo sapiens) (UniProt P07711); experiment: Inhibition of human Cathepsin L using Z-Phe-Arg-pNA as substrate incubated for 60 mins
Sequence of Procathepsin L (Homo sapiens) (P07711 114-333 limits assumed): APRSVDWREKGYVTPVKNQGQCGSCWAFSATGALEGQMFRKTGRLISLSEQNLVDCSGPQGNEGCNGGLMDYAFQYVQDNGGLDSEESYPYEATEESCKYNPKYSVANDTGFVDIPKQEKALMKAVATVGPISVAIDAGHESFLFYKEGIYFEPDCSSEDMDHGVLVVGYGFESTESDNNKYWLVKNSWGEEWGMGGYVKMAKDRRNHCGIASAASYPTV

Enterococcus faecium [10] = experiment: Antibacterial activity against vancomycin-resistant Enterococcus faecium 6011 assessed as bacterial growth inhibition incubated for overnight by CLSI-protocol based broth micro-dilution assay; assay type: functional, organism-based
Outline: (§4)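 Broth microdilution per CLSI in cation-adjusted Mueller-Hinton medium (casein, beef extract, starch). Twofold serial compound dilutions were inoculated at a final 5 × 10^5 CFU/mL and incubated overnight at 37 °C. MIC was the lowest concentration with no visible growth.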

HeLa = experiment: Cytotoxicity against human HeLa cells measured after 24 hrs by resazurin staining based analysis; assay type: functional, cell-based
Outline: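 HeLa cells in RPMI with 10% FBS were seeded at 1 × 10^4 per well onto 2-fold compound dilutions, run in duplicate. Incubation was 24 h at 37 °C, 5% CO2. Resazurin was then added (200 μM final) and incubated overnight. Resorufin fluorescence (ex 560/em 600 nm) was read relative to untreated control.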

Staphylococcus aureus = experiment: Antibacterial activity against Staphylococcus aureus ATCC29213 assessed as bacterial growth inhibition incubated for overnight by CLSI-protocol based broth micro-dilution assay; assay type: functional, organism-based; outline: as §1
Escherichia coli [11] = experiment: Antibacterial activity against Escherichia coli C600 harboring Tn10 deltalpxC deltatolC mutant assessed as bacterial growth inhibition incubated for overnight by CLSI-protocol based broth micro-dilution assay; assay type: functional, organism-based; outline: as §4
Enterococcus faecium [12] = experiment: Antibacterial activity against vancomycin-resistant Enterococcus faecium U200 assessed as bacterial growth inhibition incubated for overnight by CLSI-protocol based broth micro-dilution assay; assay type: functional, organism-based; outline: as §4
Enterococcus faecium [13] = experiment: Antibacterial activity against Enterococcus faecium K209.5 assessed as bacterial growth inhibition incubated for overnight by CLSI-protocol based broth micro-dilution assay; assay type: functional, organism-based; outline: as §1
Klebsiella pneumoniae = experiment: Antibacterial activity against Klebsiella pneumoniae ATCC12657 assessed as bacterial growth inhibition incubated for overnight by CLSI-protocol based broth micro-dilution assay; assay type: functional, organism-based; outline: as §1
Klebsiella aerogenes = experiment: Antibacterial activity against Enterobacter aerogenes ATCC13048 assessed as bacterial growth inhibition incubated for overnight by CLSI-protocol based broth micro-dilution assay; assay type: functional, organism-based; outline: as §1
Nakaseomyces glabratus = experiment: Antifungal activity against Candida glabrata Tu04 assessed as inhibition of fungal growth incubated for 48 hrs by TECAN M200 microtiter plate reader analysis; assay type: functional, organism-based; outline: as §3
Candida albicans [14] = experiment: Antifungal activity against Candida albicans Tu01 assessed as inhibition of fungal growth incubated for 48 hrs by TECAN M200 microtiter plate reader analysis; assay type: functional, organism-based; outline: as §3
Candida albicans [15] = experiment: Antifungal activity against Candida albicans ATCC90028 assessed as inhibition of fungal growth incubated for 48 hrs by TECAN M200 microtiter plate reader analysis; assay type: functional, organism-based; outline: as §3
Candida albicans [16] = experiment: Antifungal activity against Candida albicans Tu03 assessed as inhibition of fungal growth incubated for 48 hrs by TECAN M200 microtiter plate reader analysis; assay type: functional, organism-based; outline: as §3
Enterococcus faecium [17] = experiment: Antibacterial activity against vancomycin-resistant Enterococcus faecium BM4147 assessed as bacterial growth inhibition incubated for overnight by CLSI-protocol based broth micro-dilution assay; assay type: functional, organism-based; outline: as §4
Enterococcus faecium [18] = experiment: Antibacterial activity against Enterococcus faecium 115.2 assessed as bacterial growth inhibition incubated for overnight by CLSI-protocol based broth micro-dilution assay; assay type: functional, organism-based; outline: as §1
SARS-CoV-2 [19] = experiment: Antiviral activity against SARS-CoV-2 expressing mNeonGreen infected in Caco-2 cells at 0.26 MOI assessed as reduction in infection rate for 48 hrs post infection by Hoechst dye based analysis; assay type: functional, organism-based; settings: Severe acute respiratory syndrome coronavirus 2, Caco-2, 48 h
SARS-CoV-2 [20] = experiment: Antiviral activity against SARS-CoV-2 expressing mNeonGreen infected in human Caco-2 cells at 0.26 MOI assessed as reduction in infection rate at 2.5 to 10 uM for 48 hrs post infection by Hoechst dye based analysis relative to control; assay type: functional, Severe acute respiratory syndrome coronavirus 2; design: scale not given: the % may be the effect or the level left; settings: dose 2.5-10 µM
[21] = Cytotoxicity against human Caco-2 cells assessed as cell count for 48 hrs by Hoechst dye based analysis; assay type: toxicity
SARS-CoV-2 [22] = experiment: Antiviral activity against SARS-CoV-2 expressing mNeonGreen infected in human Caco-2 cells at 0.26 MOI assessed as reduction in infection rate at 5 to 10 uM pre-treated with compound for 2.5 hrs followed by viral infection and measured after 48 hrs by Hoechst dye based analysis relative to control; assay type: functional, Severe acute respiratory syndrome coronavirus 2; design: scale not given: the % may be the effect or the level left; settings: dose 5-10 µM, time 50.5 hrs

For `CCCCCCC[C@@H](O)CC(=O)N[C@@H](CC(C)C)C(=O)N[C@@H](CCC(N)=O)C(=O)O`, which Activity (Pseudomonas aeruginosa) is on record?
Its Activity is “inactive”.

What about the Activity (Caco-2 [1]) of the same compound?
Its Activity is “Toxic”.

And the Activity (Acinetobacter baumannii)?
Its Activity is “inactive”.

What about the inhibition [2] of the same compound?
Its inhibition is “inactive”.

What about the Activity (Neisseria gonorrhoeae [3]) of the same compound?
Its Activity is “inactive”.

What about the Activity (Caco-2 [4]) of the same compound?
The Activity was “Toxic”.

What about the Activity (Enterococcus faecium [5]) of the same compound?
The Activity was “inactive”.

What about the Activity (Bacillus subtilis) of the same compound?
Its Activity is “inactive”.

What about the Activity (Escherichia coli [6]) of the same compound?
The Activity was “inactive”.

What about the inhibition (Homo sapiens) of the same compound?
Its inhibition is “inactive”.

And the Activity (Neisseria gonorrhoeae [7])?
The Activity was “inactive”.

And the Activity (Enterococcus faecalis)?
Its Activity is “inactive”.

What about the Activity (Candida tropicalis) of the same compound?
The Activity was “inactive”.

What about the Activity (Candida albicans [8]) of the same compound?
Its Activity is “inactive”.

And the inhibition [9]?
The inhibition was “inactive”.

And the Activity (Enterococcus faecium [10])?
Its Activity is “inactive”.

What about the Activity (HeLa) of the same compound?
The Activity was “inactive”.

And the Activity (Staphylococcus aureus)?
The Activity was “inactive”.

What about the Activity (Escherichia coli [11]) of the same compound?
The Activity was “inactive”.

What about the Activity (Enterococcus faecium [12]) of the same compound?
The Activity was “inactive”.

What about the Activity (Enterococcus faecium [13]) of the same compound?
The Activity was “inactive”.

What about the Activity (Klebsiella pneumoniae) of the same compound?
The Activity was “inactive”.

What about the Activity (Klebsiella aerogenes) of the same compound?
Its Activity is “inactive”.

And the Activity (Nakaseomyces glabratus)?
Its Activity is “inactive”.

And the Activity (Candida albicans [14])?
The Activity was “inactive”.

What about the Activity (Candida albicans [15]) of the same compound?
The Activity was “inactive”.

And the Activity (Candida albicans [16])?
The Activity was “inactive”.

What about the Activity (Enterococcus faecium [17]) of the same compound?
Its Activity is “inactive”.

What about the Activity (Enterococcus faecium [18]) of the same compound?
The Activity was “inactive”.

For `CCCCCCC[C@@H](O)CC(=O)N[C@@H](CC(C)C)C(=O)N[C@H](CCC(N)=O)C(=O)N[C@H]1C(=O)N[C@H](C(C)C)C(=O)N[C@H](CC(C)C)C(=O)N[C@H](CO)C(=O)N[C@@H](CC(C)C)C(=O)N[C@H](CO)C(=O)N[C@@H]([C@@H](C)CC)C(=O)O[C@@H]1C`, which Activity (Caco-2 [1]) is on record?
Its Activity is “Non-toxic”.

What about the EC50 (SARS-CoV-2 [19]) of the same compound?
The EC50 was 3.3 µM.

And the Activity (Caco-2 [4])?
Its Activity is “Non-toxic”.

And the Activity (SARS-CoV-2 [20])?
Its Activity is 60%.

What about the CC50 at 48 h [21] of the same compound?
The CC50 at 48 h was > 20 µM.

And the Activity (SARS-CoV-2 [22])?
Its Activity is 85%.
